Results pooled from the literature.
Lines come from different studies, so protocols differ. Converted amounts (≈) assume the structure as drawn.

SMILES	organism	test	system	setting	measurement	result
COC(=O)c1cc(-c2cccc(NC(=S)Nc3ccc(Cl)cc3)c2)on1	Mycobacteroides chelonae	microbial growth, broth dilution	ATCC35752	48 h	MIC	> 64 µg/mL
O=c1c2ccccc2[se]n1-c1ccccc1	Trypanosoma brucei	parasite growth		blood stage	EC50	2.97 µM
O=c1c2ccccc2nc(/C=C/c2ccc(F)cc2)n1-c1cccc([N+](=O)[O-])c1	Enterococcus faecium	microbial growth, broth dilution	NCTC7171		MIC	> 128 µg/mL
COc1ccc(Cc2cc(C)cc(=O)n2O)cc1	Candida albicans	microbial growth	ATCC90028		MIC80	2.3 µM (≈ 0.564 µg/mL)
O=C(O)CSc1ncnc2cc(-c3cc4ccccc4s3)sc12	Murine coronavirus	viral replication		1 µM, 10 h	inhibition	-36%
Nc1cccc(-n2c(/C=C/c3ccc(F)cc3)nc3ccccc3c2=O)c1	Enterococcus faecium	microbial growth, broth dilution	NCTC7171		MIC	128 µg/mL (≈ 358 µM)
COC(=O)c1cc(-c2cccc(NC(=S)Nc3ccc(C#N)cc3)c2)on1	Mycobacteroides chelonae	microbial growth, broth dilution	ATCC35752	48 h	MIC	64 µg/mL (≈ 169 µM)
Cc1ccc(-c2nc3ccccc3c(=O)n2-c2cccc(O)c2)cc1	Enterococcus faecium	microbial growth, broth dilution	NCTC7171		MIC	> 128 µg/mL
COC(=O)c1cc(-c2cccc(NC(=S)Nc3cccc(Br)c3)c2)on1	Mycobacteroides chelonae	microbial growth, broth dilution	ATCC35752	48 h	MIC	> 64 µg/mL
Cc1ccc(/C=C/c2nc3ccccc3c(=O)n2-c2cccc(O)c2)cc1	Enterococcus faecium	microbial growth, broth dilution	NCTC7171		MIC	> 128 µg/mL
COC(=O)c1cc(-c2cccc(NC(=S)Nc3ccc(C)cc3)c2)on1	Mycobacteroides chelonae	microbial growth, broth dilution	ATCC35752	48 h	MIC	> 64 µg/mL
Cc1nc(N)sc1-c1ccnc(Nc2ccc(N3CCOCC3)cc2)n1	Plasmodium berghei	parasite growth, luciferase	human	liver stage	IC50	0.46 µM
O=c1c2ccccc2nc(/C=C/c2ccccc2)n1-c1cccc(O)c1	Enterococcus faecium	microbial growth, broth dilution	NCTC7171		MIC	32 µg/mL (≈ 94 µM)
O=C(Nc1cccc(Cl)c1)Nc1ncc(CCNc2ncnc3ccsc23)s1	Plasmodium berghei	parasite growth, luciferase	human	liver stage	IC50	4.2 µM
O=C(N/N=C/c1ccc(O)c(O)c1)c1cc2ccccc2cc1O	Murine coronavirus	viral replication			IC50	6 µM
Cc1cc(C2CCCCC2)n(O)c(=O)c1	Candida albicans	microbial growth	ATCC90028		MIC80	1.9 µM (≈ 0.394 µg/mL)
COC(=O)c1cc(-c2cccc(NC(=S)Nc3ccc(F)cc3F)c2)on1	Mycobacteroides chelonae	microbial growth, broth dilution	ATCC35752	48 h	MIC	16 µg/mL (≈ 41.1 µM)
COc1cccc(Cc2cc(C)cc(=O)n2O)c1	Candida albicans	microbial growth	ATCC90028		MIC80	2.3 µM (≈ 0.564 µg/mL)
COC(=O)c1cc(-c2cccc(NC(=O)Nc3ccc(F)c(F)c3)c2)on1	Mycobacteroides chelonae	microbial growth, broth dilution	ATCC35752	48 h	MIC	> 64 µg/mL
Nc1ccc(/C=C/c2nc3ccccc3c(=O)n2-c2cccc(O)c2)cc1	Enterococcus faecium	microbial growth, broth dilution	NCTC7171		MIC	> 128 µg/mL
